Test results as given in ChEMBL document CHEMBL1821664, “Sulfonamides as a new scaffold for hypoxia inducible factor pathway inhibitors” (Bioorg Med Chem Lett, 2011).
Active and inactive are the calls of the source. No cut-off for these calls is given here.

How the values were obtained:
[1] = target: T1, Hypoxia inducible factors; HIF-1-alpha, HIF-2-alpha (Homo sapiens, UniProt Q16665+Q99814); assay: Inhibition of HIF1alpha expression in human LN229 cells assessed as reduction of HIF-1alpha accumulation at 100 nM preincubated for 1 hr under normoxia condition followed by 24 hrs incubation under hypoxia condition by Western blotting; assay type: functional, cell-based; details: LN-229
[2] = target: T1, Hypoxia inducible factors; HIF-1-alpha, HIF-2-alpha; assay: Inhibition of hypoxia-induced HIF1 activation in human LN229 cells expressing HRE-AP reporter gene assessed as HRE remaining activity at 10 uM preincubated for 1 hr under normoxia condition followed by 24 hrs incubation under hypoxia condition by alkaline phosphatase reporter assay relative to control; assay type: cell-based
Summary of the method: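 LN229-HRE-AP cells pre-treated 1 h with compound or vehicle (1% DMSO), then 24 h in 1% O2 hypoxia incubator; cells lysed and alkaline phosphatase activity measured. Hits were compounds reducing hypoxic AP induction >50%; single assay.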

[3] = target: T1, Hypoxia inducible factors; HIF-1-alpha, HIF-2-alpha; assay: Inhibition of hypoxia-induced HIF1 activation in human LN229 cells expressing HRE-AP reporter gene preincubated for 1 hr under normoxia condition followed by 24 hrs incubation under hypoxia condition by HRE-luciferase reporter assay; assay type: cell-based
Summary of the method: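 HRE-luciferase dose-response: cells pre-treated 1 h, then 24 h hypoxia; luciferase measured in cell extracts; each compound run 5–21 times on separate days, in triplicate. IC50 obtained from a four-parameter logistic fit using a nonlinear mixed-effects model.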

[4] = target: T1, Hypoxia inducible factors; HIF-1-alpha, HIF-2-alpha; assay: Inhibition of hypoxia-induced HIF1 activation in human LN229 cells expressing VEGF reporter gene assessed as VEGF expression at 10 uM preincubated for 1 hr under normoxia condition followed by 24 hrs incubation under hypoxia condition by luciferase reporter assay; assay type: cell-based
Summary of the method: (§1)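 LN229 cells stably carrying a VEGF promoter-luciferase construct, pre-treated 1 h in normoxia with compound at 10 µM final, then 24 h in normoxia or hypoxia; luciferase measured in cell extracts; triplicate means ± SD.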

[5] = target: T1, Hypoxia inducible factors; HIF-1-alpha, HIF-2-alpha; assay: Inhibition of HIF1alpha expression in human LN229 cells assessed as reduction of HIF-1alpha accumulation at 20 uM preincubated for 1 hr under normoxia condition followed by 24 hrs incubation under hypoxia condition by Western blotting; assay type: functional, cell-based; details: LN-229
Summary of the method: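 LN229 glioma cells were pre-treated for 1 h with compound at 20 µM final, then incubated under normoxia or hypoxia for 24 h. HIF-1α accumulation was read by Western blot, with HIF-1α and actin immunoblotted.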

[6] = target: T1, Hypoxia inducible factors; HIF-1-alpha, HIF-2-alpha; assay: Inhibition of HIF1alpha expression in human LN229 cells assessed as reduction of HIF-1alpha accumulation at <10 uM preincubated for 1 hr under normoxia condition followed by 24 hrs incubation under hypoxia condition by Western blotting; assay type: functional, cell-based; details: LN-229
[7] = target: T1, Hypoxia inducible factors; HIF-1-alpha, HIF-2-alpha; assay: Inhibition of hypoxia-induced HIF1 activation in human LN229 cells expressing VEGF reporter gene assessed as VEGF expression at 10 uM after 24 hrs incubation under hypoxia condition by luciferase reporter assay; assay type: cell-based; summary of the method: as §1
[8] = target: T1, Hypoxia inducible factors; HIF-1-alpha, HIF-2-alpha; assay: Inhibition of hypoxia-induced HIF1 activation in human LN229 cells expressing HRE-AP reporter gene at 5 uM preincubated for 1 hr under normoxia condition followed by 24 hrs incubation under hypoxia condition by HRE-luciferase reporter assay relative to control; values are per cent of control
[9] = target: T1, Hypoxia inducible factors; HIF-1-alpha, HIF-2-alpha; assay: Inhibition of hypoxia-induced HIF1 activation in human LN229 cells expressing HRE-AP reporter gene at 10 uM preincubated for 1 hr under normoxia condition followed by 24 hrs incubation under hypoxia condition by HRE-luciferase reporter assay relative to control; values are per cent of control
[10] = target: T1, Hypoxia inducible factors; HIF-1-alpha, HIF-2-alpha; assay: Inhibition of hypoxia-induced HIF1 activation in human LN229 cells expressing HRE-AP reporter gene at 2.5 uM preincubated for 1 hr under normoxia condition followed by 24 hrs incubation under hypoxia condition by HRE-luciferase reporter assay relative to control; values are per cent of control

SMILES | inhibition [1] | Activity [2] | IC50 [3] | inhibition [4] | inhibition [5] | inhibition [6] | inhibition [7] | residual activity [8] | residual activity [9] | residual activity [10]
CC(C)C[C@H](NC(=O)[C@H](Cc1ccccc1)NC(=O)c1cnccn1)B(O)O | Active | – | – | – | – | – | – | – | – | –
COc1ccc(S(=O)(=O)N(Cc2ccc3c(c2)C=CC(C)(C)O3)c2ccccc2)cc1OC | – | 28.9% | 593 nM | Active | Active | inactive | inactive | 2% | 1% | 18%
CC(C)CN(Cc1ccc2c(c1)C=CC(C)(C)O2)S(=O)(=O)c1cccc2ccccc12 | – | – | 656 nM | Active | – | – | inactive | 4% | 4% | 6%
CC(C)CN(Cc1ccc2c(c1)C=CC(C)(C)O2)S(=O)(=O)c1cc(Cl)ccc1Cl | – | – | 731 nM | Active | – | – | inactive | 5% | 1% | 23%
CC(C)CN(Cc1ccc2c(c1)C=CC(C)(C)O2)S(=O)(=O)c1ccc([N+](=O)[O-])cc1 | – | – | 532 nM | Active | – | – | inactive | 3% | 1% | 13%
COc1ccc(S(=O)(=O)N(Cc2ccc3c(c2)C=CC(C)(C)O3)CC(C)C)cc1OC | – | – | 672 nM | Active | – | – | inactive | 6% | 1% | 21%
COc1ccc(S(=O)(=O)N(Cc2ccc3c(c2)C=CC(C)(C)O3)C2CCCCC2)c(OC)c1 | – | – | 1270 nM | Active | – | – | inactive | 5% | 1% | 24%
CC1(C)C=Cc2cc(CN(Cc3ccccc3)S(=O)(=O)c3ccc(Br)cc3OC(F)(F)F)ccc2O1 | – | – | 508 nM | Active | – | – | inactive | 2% | 1% | 15%
